# Measurements taken from ChEMBL document CHEMBL3525913, “Metabolism-dependent inhibition of CYP3A4 by lapatinib: evidence for formation of a metabolic intermediate complex with a nitroso/oxime metabolite formed via a nitrone intermediate” (Drug Metab Dispos, 2013).
# Legend:
# Liver microsome [1] = assay: Drug level in human liver microsomes treated with lapatinib at 50 uM by LC/MS/MS analysis; type: ADME
# Procedure, shortened: (§1)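 Lapatinib 50 μM (added in DMSO) incubated 30 min at 37°C in 100 mM potassium phosphate pH 7.4 with HLM 1 mg/mL or recombinant CYP3A4+b5 / CYP3A5+b5 100 pmol/mL. Reaction started with NADPH 1 mM. Protein re-isolated by ultracentrifugation (100,000 x g, 4°C, 60 min), washed (KCl/EDTA), resuspended in phosphate buffer, ±2 mM ferricyanide 10 min 37°C, quenched with acetonitrile, then high-resolution LC/MS profiling.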
# Cytochrome P450 3A4 [2] = molecular target: T1, Cytochrome P450 3A4 (Homo sapiens, UniProt P08684); assay: Activity of recombinant CYP3A4 (unknown origin) assessed as compound formation treated with lapatinib at 50 uM by LC/MS/MS analysis; type: ADME; conditions: recombinant enzyme; procedure, shortened: as §1
# T1 sequence (P08684 whole entry): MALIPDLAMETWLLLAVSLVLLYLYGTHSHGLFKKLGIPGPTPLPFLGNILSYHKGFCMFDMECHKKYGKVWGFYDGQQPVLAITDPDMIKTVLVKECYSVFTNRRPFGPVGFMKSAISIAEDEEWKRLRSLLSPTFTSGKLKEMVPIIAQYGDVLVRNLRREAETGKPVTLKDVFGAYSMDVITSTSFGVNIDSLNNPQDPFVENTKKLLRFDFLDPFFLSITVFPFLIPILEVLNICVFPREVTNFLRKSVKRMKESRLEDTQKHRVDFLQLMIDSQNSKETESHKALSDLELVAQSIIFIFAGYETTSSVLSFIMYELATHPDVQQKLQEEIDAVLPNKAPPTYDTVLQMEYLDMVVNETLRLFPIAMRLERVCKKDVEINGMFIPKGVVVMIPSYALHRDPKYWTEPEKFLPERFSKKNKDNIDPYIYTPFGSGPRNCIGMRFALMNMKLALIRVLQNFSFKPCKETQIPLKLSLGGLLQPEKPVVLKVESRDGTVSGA
# [3] = Retention time of the compound by LC/MS/MS analysis relative to lapatinib; type: physicochemical
# Procedure, shortened: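 Phenyl UPLC column (1.7 μm, 2.1 x 100 mm), 0.1% formic acid in water/acetonitrile, 0.4 mL/min. Gradient: 10% organic for 1 min, to 90% over 13 min, held 0.5 min. Detection by accurate-mass MS. Retention times expressed relative to lapatinib.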
# Cytochrome P450 3A5 [4] = molecular target: T2, Cytochrome P450 3A5 (Homo sapiens, UniProt P20815); assay: Activity of recombinant CYP3A5 (unknown origin) assessed as compound formation treated with lapatinib at 50 uM by LC/MS/MS analysis; type: ADME; conditions: recombinant enzyme; procedure, shortened: as §1
# T2 sequence (P20815 whole entry): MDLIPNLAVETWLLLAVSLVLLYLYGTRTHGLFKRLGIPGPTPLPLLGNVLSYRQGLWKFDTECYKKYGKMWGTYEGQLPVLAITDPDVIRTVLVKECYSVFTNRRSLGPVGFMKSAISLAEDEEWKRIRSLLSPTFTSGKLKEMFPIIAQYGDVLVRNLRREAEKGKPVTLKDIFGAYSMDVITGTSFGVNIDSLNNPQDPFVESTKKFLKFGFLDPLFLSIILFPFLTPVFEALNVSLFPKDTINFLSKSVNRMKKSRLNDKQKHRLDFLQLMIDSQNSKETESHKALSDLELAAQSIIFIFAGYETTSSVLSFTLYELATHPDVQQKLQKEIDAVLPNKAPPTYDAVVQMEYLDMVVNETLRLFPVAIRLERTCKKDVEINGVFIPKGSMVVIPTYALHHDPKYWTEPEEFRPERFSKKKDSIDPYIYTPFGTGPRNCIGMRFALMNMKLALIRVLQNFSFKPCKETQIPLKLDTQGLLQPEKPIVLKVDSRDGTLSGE
# Liver microsome [5] = assay: Drug metabolism in human liver microsomes assessed as N-(3-chloro-4-(3-fluorobenzyloxy)phenyl)-6-(5-((hydroxy(2 (methylsulfonyl)ethyl)amino)methyl)furan-2-yl)quinazolin-4-amine formation at 50 uM for 30 mins by LC/MS/MS analysis; type: ADME; conditions: 0.5 h; procedure, shortened: as §1
# Liver microsome [6] = assay: Drug metabolism in human liver microsomes assessed as 5-(4-(3-chloro-4-(3-fluorobenzyloxy)phenylamino)quinazolin-6-yl)furan-2-carbaldehyde oxime formation at 50 uM for 30 mins by LC/MS/MS analysis; type: ADME; conditions: 0.5 h; procedure, shortened: as §1
# Liver microsome [7] = assay: Drug metabolism in human liver microsomes assessed as N-((5-(4-(3-chloro-Drug metabolism in human liver microsomes assessed as 5-(4-(3-chloro-4-(3-fluorobenzyloxy)phenylamino)quinazolin-6-yl)furan-2-carbaldehyde formation at 50 uM for 30 mins by LC/MS/MS analysis; type: ADME; conditions: 0.5 h; procedure, shortened: as §1
# Cytochrome P450 3A4 [8] = molecular target: T1, Cytochrome P450 3A4; assay: Activity of recombinant CYP3A4 (unknown origin) assessed as 2-chloro-4-(6-(5-((2-(methylsulfonyl)ethylamino)methyl)furan-2-yl)quinazolin-4-ylamino)phenol formation at 50 uM for 30 mins by LC/MS/MS analysis; type: ADME; conditions: recombinant enzyme, 0.5 h; procedure, shortened: as §1
# Cytochrome P450 3A4 [9] = molecular target: T1, Cytochrome P450 3A4; assay: Activity of recombinant CYP3A4 (unknown origin) assessed as N-((5-(4-(3-chloro-4-(3-fluorobenzyloxy)phenylamino)quinazolin-6-yl)furan-2-yl)methylene)-2-(methylsulfonyl)ethanamine oxide formation at 50 uM for 30 mins by LC/MS/MS analysis; type: ADME; conditions: recombinant enzyme, 0.5 h; procedure, shortened: as §1
# Cytochrome P450 3A4 [10] = molecular target: T1, Cytochrome P450 3A4; assay: Activity of recombinant CYP3A4 (unknown origin) assessed as (5-(4-(3-chloro-4-(3-fluorobenzyloxy)phenylamino)quinazolin-6-yl)furan-2-yl)methanol formation at 50 uM for 30 mins by LC/MS/MS analysis; type: ADME; conditions: recombinant enzyme, 0.5 h; procedure, shortened: as §1
# Cytochrome P450 3A4 [11] = molecular target: T1, Cytochrome P450 3A4; assay: Activity of recombinant CYP3A4 (unknown origin) assessed as N-(3-chloro-4-(3-fluorobenzyloxy)phenyl)-6-(5-((hydroxy(2 (methylsulfonyl)ethyl)amino)methyl)furan-2-yl)quinazolin-4-amine formation at 50 uM for 30 mins by LC/MS/MS analysis; type: ADME; conditions: recombinant enzyme, 0.5 h; procedure, shortened: as §1
# Cytochrome P450 3A4 [12] = molecular target: T1, Cytochrome P450 3A4; assay: Activity of recombinant CYP3A4 (unknown origin) assessed as 5-(4-(3-chloro-4-(3-fluorobenzyloxy)phenylamino)quinazolin-6-yl)furan-2-carbaldehyde oxime formation at 50 uM for 30 mins by LC/MS/MS analysis; type: ADME; conditions: recombinant enzyme, 0.5 h; procedure, shortened: as §1
# Cytochrome P450 3A4 [13] = molecular target: T1, Cytochrome P450 3A4; assay: Activity of recombinant CYP3A4 (unknown origin) assessed as 5-(4-(3-chloro-4-(3-fluorobenzyloxy)phenylamino)quinazolin-6-yl)furan-2-carbaldehyde formation at 50 uM for 30 mins by LC/MS/MS analysis; type: ADME; conditions: recombinant enzyme, 0.5 h; procedure, shortened: as §1
# Cytochrome P450 3A5 [14] = molecular target: T2, Cytochrome P450 3A5; assay: Activity of recombinant CYP3A5 (unknown origin) assessed as 2-chloro-4-(6-(5-((2-(methylsulfonyl)ethylamino)methyl)furan-2-yl)quinazolin-4-ylamino)phenol formation at 50 uM for 30 mins by LC/MS/MS analysis; type: ADME; conditions: recombinant enzyme, 0.5 h; procedure, shortened: as §1
# Cytochrome P450 3A5 [15] = molecular target: T2, Cytochrome P450 3A5; assay: Activity of recombinant CYP3A5 (unknown origin) assessed as 2-chloro-4-(6-(5-(hydroxy(2-(methylsulfonyl)ethylamino)methyl)furan-2-yl)quinazolin-4-ylamino)phenol formation at 50 uM for 30 mins by LC/MS/MS analysis; type: ADME; conditions: recombinant enzyme, 0.5 h; procedure, shortened: as §1
# Cytochrome P450 3A5 [16] = molecular target: T2, Cytochrome P450 3A5; assay: Activity of recombinant CYP3A5 (unknown origin) assessed as 6-(5-(aminomethyl)furan-2-yl)-N-(3-chloro-4-(3-fluorobenzyloxy)phenyl)quinazolin-4-amine formation at 50 uM for 30 mins by LC/MS/MS analysis; type: ADME; conditions: recombinant enzyme, 0.5 h; procedure, shortened: as §1
# Cytochrome P450 3A5 [17] = molecular target: T2, Cytochrome P450 3A5; assay: Activity of recombinant CYP3A5 (unknown origin) assessed as N-((5-(4-(3-chloro-4-(3-fluorobenzyloxy)phenylamino)quinazolin-6-yl)furan-2-yl)methylene)-2-(methylsulfonyl)ethanamine oxide formation at 50 uM for 30 mins by LC/MS/MS analysis; type: ADME; conditions: recombinant enzyme, 0.5 h; procedure, shortened: as §1
# Cytochrome P450 3A5 [18] = molecular target: T2, Cytochrome P450 3A5; assay: Activity of recombinant CYP3A5 (unknown origin) assessed as (5-(4-(3-chloro-4-(3-fluorobenzyloxy)phenylamino)quinazolin-6-yl)furan-2-yl)methanol formation at 50 uM for 30 mins by LC/MS/MS analysis; type: ADME; conditions: recombinant enzyme, 0.5 h; procedure, shortened: as §1
# Cytochrome P450 3A5 [19] = molecular target: T2, Cytochrome P450 3A5; assay: Activity of recombinant CYP3A5 (unknown origin) assessed as N-(3-chloro-4-(3-fluorobenzyloxy)phenyl)-6-(5-((hydroxy(2 (methylsulfonyl)ethyl)amino)methyl)furan-2-yl)quinazolin-4-amine formation at 50 uM for 30 mins by LC/MS/MS analysis; type: ADME; conditions: recombinant enzyme, 0.5 h; procedure, shortened: as §1
# Cytochrome P450 3A5 [20] = molecular target: T2, Cytochrome P450 3A5; assay: Activity of recombinant CYP3A5 (unknown origin) assessed as 5-(4-(3-chloro-4-(3-fluorobenzyloxy)phenylamino)quinazolin-6-yl)furan-2-carbaldehyde oxime formation at 50 uM for 30 mins by LC/MS/MS analysis; type: ADME; conditions: recombinant enzyme, 0.5 h; procedure, shortened: as §1
# Cytochrome P450 3A5 [21] = molecular target: T2, Cytochrome P450 3A5; assay: Activity of recombinant CYP3A5 (unknown origin) assessed as 5-(4-(3-chloro-4-(3-fluorobenzyloxy)phenylamino)quinazolin-6-yl)furan-2-carbaldehyde formation at 50 uM for 30 mins by LC/MS/MS analysis; type: ADME; conditions: recombinant enzyme, 0.5 h; procedure, shortened: as §1
# Cytochrome P450 3A4 [22] = molecular target: T1, Cytochrome P450 3A4; assay: Activity of recombinant CYP3A4 (unknown origin) assessed as 6-(5-(aminomethyl)furan-2-yl)-N-(3-chloro-4-(3-fluorobenzyloxy)phenyl)quinazolin-4-amine formation at 50 uM for 30 mins by LC/MS/MS analysis; type: ADME; conditions: recombinant enzyme, 0.5 h; procedure, shortened: as §1
# Cytochrome P450 3A4 [23] = molecular target: T1, Cytochrome P450 3A4; assay: Activity of recombinant CYP3A4 (unknown origin) assessed as 2-chloro-4-(6-(5-(hydroxy(2-(methylsulfonyl)ethylamino)methyl)furan-2-yl)quinazolin-4-ylamino)phenol formation at 50 uM for 30 mins by LC/MS/MS analysis; type: ADME; conditions: recombinant enzyme, 0.5 h; procedure, shortened: as §1
# Liver microsome [24] = assay: Drug metabolism in human liver microsomes assessed as 2-chloro-4-(6-(5-((2-(methylsulfonyl)ethylamino)methyl)furan-2-yl)quinazolin-4-ylamino)phenol formation at 50 uM for 30 mins by LC/MS/MS analysis; type: ADME; conditions: 0.5 h; procedure, shortened: as §1
# Liver microsome [25] = assay: Drug metabolism in human liver microsomes assessed as 2-chloro-4-(6-(5-(hydroxy(2-(methylsulfonyl)ethylamino)methyl)furan-2-yl)quinazolin-4-ylamino)phenol formation at 50 uM for 30 mins by LC/MS/MS analysis; type: ADME; conditions: 0.5 h; procedure, shortened: as §1
# Liver microsome [26] = assay: Drug metabolism in human liver microsomes assessed as 6-(5-(aminomethyl)furan-2-yl)-N-(3-chloro-4-(3-fluorobenzyloxy)phenyl)quinazolin-4-amine formation at 50 uM for 30 mins by LC/MS/MS analysis; type: ADME; conditions: 0.5 h; procedure, shortened: as §1
# Liver microsome [27] = assay: Drug metabolism in human liver microsomes assessed as N-((5-(4-(3-chloro-4-(3-fluorobenzyloxy)phenylamino)quinazolin-6-yl)furan-2-yl)methylene)-2-(methylsulfonyl)ethanamine oxide formation at 50 uM for 30 mins by LC/MS/MS analysis; type: ADME; conditions: 0.5 h; procedure, shortened: as §1
# Liver microsome [28] = assay: Drug metabolism in human liver microsomes assessed as (5-(4-(3-chloro-4-(3-fluorobenzyloxy)phenylamino)quinazolin-6-yl)furan-2-yl)methanol formation at 50 uM for 30 mins by LC/MS/MS analysis; type: ADME; conditions: 0.5 h; procedure, shortened: as §1
# CYP3A4 [29] = molecular target: T3, CYP3A4 (Homo sapiens, UniProt P08684); assay: Inhibition of CYP3A4-mediated midazolam 1-hydroxylation in human liver microsomes at 50 uM; type: ADME; conditions: probe midazolam (1-hydroxylation)
# T3 sequence (P08684 whole entry): as the sequence (P08684 whole entry) above
# Procedure, shortened: (§2)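 30 min preincubation with 50 μM test compound (DMSO) and 1 mM NADPH at 37°C in 100 mM potassium phosphate, pH 7.4. Enzyme source was HLM at 1 mg/mL or recombinant CYP3A4 + b5 at 100 pmol/mL. Residual activity assayed with midazolam (30 μM; 5 min; 37°C) at 0.05 mg/mL. 1'-hydroxymidazolam quantified by LC/MS/MS and normalised to solvent controls.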
# CYP3A4 [30] = molecular target: T3, CYP3A4; assay: Inhibition of recombinant CYP3A4 (unknown origin)-mediated midazolam 1-hydroxylation at 50 uM; type: ADME; conditions: recombinant CYP3A4, probe midazolam (1-hydroxylation); procedure, shortened: as §2
# CYP3A5 = CYP3A5 (Homo sapiens, UniProt P20815); assay: Inhibition of recombinant CYP3A5 (unknown origin)-mediated midazolam 1-hydroxylation at 50 uM; type: ADME; conditions: recombinant CYP3A5, probe midazolam (1-hydroxylation)
# Chain of CYP3A5 (P20815 whole entry): as the sequence (P20815 whole entry) above
# Procedure, shortened: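 Recombinant CYP3A5+b5 (100 pmol/mL) preincubated 30 min at 37°C, pH 7.4, with lapatinib 50 μM and 1 mM NADPH. Solvent controls run alongside. Residual activity measured as midazolam (30 μM, 5 min, 37°C) 1'-hydroxylation by LC/MS/MS at 0.05 mg/mL. Measured directly and after ultracentrifugation (100,000 x g, 60 min) with or without 2 mM ferricyanide (10 min). Normalized to solvent control.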
# Cytochrome P450 3A5 [31] = molecular target: T2, Cytochrome P450 3A5; assay: Inhibition of recombinant CYP3A5 (unknown origin)-mediated midazolam 1-hydroxylation at 50 uM in presence of 2 mM ferricyanide; type: ADME; conditions: recombinant enzyme
# Procedure, shortened: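 Recombinant CYP3A5 + b5 (100 pmol/mL) preincubated 30 min at 37°C with test compound (50 μM) in 100 mM potassium phosphate pH 7.4, started with 1 mM NADPH. Then potassium ferricyanide (2 mM final) for 10 min at 37°C, ultracentrifugation, pellet washed. Residual midazolam (30 μM, 5 min, 37°C) 1'-hydroxylation measured by LC/MS/MS, normalized to solvent controls.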
smiles,measurement,setting,value
OCc1ccc(-c2ccc3ncnc(Nc4ccc(OCc5cccc(F)c5)c(Cl)c4)c3c2)o1,Drug metabolism,Liver microsome [1],metabolite_detected
same,Drug metabolism,Cytochrome P450 3A4 [2],metabolite_detected
same,Ratio,[3],1.13
same,Drug metabolism,Cytochrome P450 3A5 [4],metabolite_detected
CS(=O)(=O)CCNCc1ccc(-c2ccc3ncnc(Nc4ccc(OCc5cccc(F)c5)c(Cl)c4)c3c2)o1 [LAPATINIB],Drug metabolism,Liver microsome [5],metabolite_detected
same,Drug metabolism,Liver microsome [6],metabolite_detected
same,Drug metabolism,Liver microsome [7],metabolite_detected
same,Drug metabolism,Cytochrome P450 3A4 [8],metabolite_detected
same,Drug metabolism,Cytochrome P450 3A4 [9],metabolite_detected
same,Drug metabolism,Cytochrome P450 3A4 [10],metabolite_detected
same,Drug metabolism,Cytochrome P450 3A4 [11],metabolite_detected
same,Drug metabolism,Cytochrome P450 3A4 [12],metabolite_detected
same,Drug metabolism,Cytochrome P450 3A4 [13],metabolite_detected
same,Drug metabolism,Cytochrome P450 3A5 [14],metabolite_detected
same,Drug metabolism,Cytochrome P450 3A5 [15],metabolite_detected
same,Drug metabolism,Cytochrome P450 3A5 [16],metabolite_detected
same,Drug metabolism,Cytochrome P450 3A5 [17],metabolite_detected
same,Drug metabolism,Cytochrome P450 3A5 [18],metabolite_detected
same,Drug metabolism,Cytochrome P450 3A5 [19],metabolite_detected
same,Drug metabolism,Cytochrome P450 3A5 [20],metabolite_detected
same,Drug metabolism,Cytochrome P450 3A5 [21],metabolite_detected
same,Drug metabolism,Cytochrome P450 3A4 [22],metabolite_detected
same,Drug metabolism,Cytochrome P450 3A4 [23],metabolite_detected
same,Drug metabolism,Liver microsome [24],metabolite_detected
same,Drug metabolism,Liver microsome [25],metabolite_detected
same,Drug metabolism,Liver microsome [26],metabolite_detected
same,Drug metabolism,Liver microsome [27],metabolite_detected
same,Drug metabolism,Liver microsome [28],metabolite_detected
same,inhibition at 50 µM,CYP3A4 [29],45%
same,inhibition at 50 µM,CYP3A4 [30],45%
same,inhibition at 50 µM,CYP3A5,< 15%
same,inhibition (INH),Cytochrome P450 3A5 [31],Active
